Consider 48 compounds from ChEMBL document CHEMBL1145936, “Rational design of an indolebutanoic acid derivative as a novel aldose reductase inhibitor based on docking and 3D QSAR studies of phenethylamine derivatives” (J Med Chem, 2003).

This experiment has as its target Aldo-keto reductase family 1 member B1 (Sus scrofa, UniProt P80276). Description: Inhibition of pig kidney aldose reductase (ALR2). Put shortly: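 Enzyme prepared from pig kidney and assayed in vitro following a previously published method. Inhibition read spectrophotometrically at 340 nm; IC50 values reported. Tolrestat served as positive control.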

`CCCCCCCCCC(=O)NCCc1ccc(O)cc1` displayed a 50% inhibitory concentration (IC50) of 110 µM.

For `O=C(O)CCC(=O)n1ccc2c(O)cccc21`, 7.4 µM corresponded to half-maximal inhibition (IC50).

In turn, `COc1ccc(CCNC(=O)c2ccccc2C(=O)O)cc1` showed an IC50 of 177 µM.

Consider `O=C(O)CCCC(=O)NCCc1ccc(Br)cc1`, for which half-maximal inhibition (IC50) was put at 110 µM.

`O=C(O)/C=C/C(=O)NCCc1ccc(O)cc1` showed a half-maximal inhibitory concentration (IC50) of 80 µM.

In turn, `O=C(O)/C=C/C(=O)Nc1ccccc1` displayed an IC50 of 182 µM.

As for `CCCCCCCC(=O)NCCc1ccc(O)cc1`, inhibition was half-maximal at 120 µM (IC50).

`O=C(O)c1ccccc1C(=O)NCc1ccccc1` gave a half-maximal inhibitory concentration (IC50) of 180 µM.

Consider `O=C(O)c1ccccc1C(=O)N1CCc2ccccc21`, for which the IC50 stood at 95 µM.

On to `CCCCCCCCCCCC(=O)NCCc1ccc(O)cc1`, for which half-maximal inhibition (IC50) required 110 µM. This IC50 and that of the compound before are within 1.5-fold of each other.

`COc1cc(C(=O)NCCc2ccc(O)cc2)cc(OC)c1OC` gave an IC50 of 100 µM.

The compound `COc1ccc2c(C(=S)N(C)CC(=O)O)cccc2c1C(F)(F)F` [TOLRESTAT] registered a 50% inhibitory concentration (IC50) of 16 µM.

In the case of `O=C(O)/C=C/C(=O)n1ccc2ccccc21`, 37 µM corresponded to half-maximal inhibition (IC50). This IC50 lies about 2.3-fold higher than the previous one.

In turn, `O=C(O)c1ccccc1C(=O)n1ccc2ccccc21` came in with a half-inhibitory concentration (IC50) of 30 µM.

`O=C(O)CCCC(=O)NCCc1ccc(Cl)cc1` displayed an IC50 of 154 µM. This IC50 is about 5.1-fold higher than that of the compound before.

`O=C(O)CCC(=O)N1CCc2ccccc21`: the 50% inhibitory concentration (IC50) is 102 µM.

With `O=C(O)c1ccccc1C(=O)NCCc1ccccc1`, inhibition was half-maximal at 88 µM (IC50).

Take `O=C(O)CCCC(=O)NCCc1ccccc1`: the IC50 was 104 µM.

`O=C(O)c1ccccc1C(=O)NCCc1ccc(F)cc1`: the IC50 stood at 88 µM.

Compound `O=C(O)CCC(=O)NCCc1ccc(Cl)cc1` had a concentration for half-maximal inhibition (IC50) of 99 µM.

The compound `O=C(O)CCC(=O)NCCc1ccc(Br)cc1` yielded an IC50 of 94 µM.

`O=C(O)CCC(=O)NCc1ccccc1` registered a 50% inhibitory concentration (IC50) of 141 µM.

In turn, `O=C(O)/C=C/C(=O)NCCc1ccc(Cl)cc1` gave an IC50 of 112 µM.

The compound `COc1ccc(CCNC(=O)CCCC(=O)O)cc1` returned a half-inhibitory concentration (IC50) of 185 µM. Compared with the last compound, the IC50 is about 1.7-fold higher.

Compound `O=C(O)/C=C/C(=O)NCCc1ccc(F)cc1` returned an IC50 of 75 µM.

Consider `O=C(O)CCCC(=O)NCc1ccccc1`, for which inhibition was half-maximal at 133 µM (IC50).

The compound `O=C(O)/C=C/C(=O)NCCc1ccc(Br)cc1` gave an IC50 of 99 µM.

As to `COc1ccc(CCNC(=O)/C=C/C(=O)O)cc1`, inhibition was half-maximal at 155 µM (IC50).

For the compound `O=C(NCCc1ccc(O)cc1)c1ccccc1`, the IC50 is 160 µM.

In turn, `O=C(O)CCCC(=O)NCCc1ccc(F)cc1` registered a 50% inhibitory concentration (IC50) of 76 µM.

On to `CCCCCCCCCCCCCCCC(=O)NCCc1ccc(O)cc1`, for which half-maximal inhibition (IC50) was put at 150 µM. This IC50 lies about 2-fold higher than the previous one.

`O=C(O)c1ccccc1C(=O)NCCc1ccc(Br)cc1` registered an IC50 of 81 µM.

With `O=C(O)c1ccccc1C(=O)Nc1ccccc1`, the midpoint of inhibition, the IC50, lay at 227 µM.

`O=C(O)/C=C/C(=O)N1CCc2ccccc21` yielded an IC50 of 40 µM.

In turn, `CCCCC(=O)NCCc1ccc(O)cc1` came in with an IC50 of 130 µM.

Compound `O=C(O)CCC(=O)Nc1ccccc1` displayed a concentration for half-maximal inhibition (IC50) of 192 µM.

On to `COc1ccc(CCNC(=O)CCC(=O)O)cc1`, for which the half-maximal inhibitory concentration (IC50) turned out to be 170 µM.

On to `O=C(O)CCC(=O)NCCc1ccc(F)cc1`, for which the half-maximal inhibitory concentration (IC50) turned out to be 94 µM.

In turn, `O=C(O)CCC(=O)NCCc1ccccc1` had a 50% inhibitory concentration (IC50) of 78 µM.

`O=C(O)c1ccccc1C(=O)NCCc1ccc(O)cc1` displayed a concentration for half-maximal inhibition (IC50) of 340 µM.

`O=C(O)/C=C/C(=O)NCCc1ccccc1` showed an IC50 of 73 µM.

Regarding `O=C(O)/C=C/C(=O)NCc1ccccc1`, half-maximal inhibition (IC50) required 150 µM.

On to `CCC(C)C(=O)NCCc1ccc(O)cc1` (stereo not drawn), for which the IC50 is 1800 µM.

With `CC(=O)NCCc1ccc(O)cc1`, the IC50 was 160 µM.

Compound `O=C(O)CCC(=O)n1ccc2ccccc21` registered an IC50 of 24 µM. This IC50 lies about 6.7-fold lower than the previous one.

Take `O=C(O)CCC(=O)NCCc1ccc(O)cc1`: the half-maximal inhibitory concentration (IC50) stood at 390 µM.

In the case of `O=C(O)CCCC(=O)Nc1ccccc1`, inhibition was half-maximal at 440 µM (IC50).

`O=C(O)c1ccccc1C(=O)NCCc1ccc(Cl)cc1`: the half-inhibitory concentration (IC50) was 203 µM.
